Assays:
[1] = test system: SNB-19; assay: Anticancer activity against human SNB19 cells assessed as cell growth promotion at 10^-5 M after 48 hrs by SRB assay relative to control; format: functional
[2] = test system: SNB-75; assay: Anticancer activity against human SNB75 cells assessed as cell growth promotion at 10^-5 M after 48 hrs by SRB assay relative to control; format: functional
[3] = test system: Malme-3M; assay: Anticancer activity against human MALME-3M cells assessed as cell growth promotion at 10^-5 M after 48 hrs by SRB assay relative to control; format: functional
[4] = test system: CCRF-CEM; assay: Anticancer activity against human CCRF-CEM cells assessed as cell growth promotion at 10^-5 M after 48 hrs by SRB assay relative to control; format: functional
[5] = test system: HOP-62; assay: Growth inhibition of human HOP62 cells after 48 hrs by SRB assay; format: functional; conditions: HOP-62, 48 h
Procedure, shortened: (§1)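 NCI 60-panel five-dose assay at 0.01, 0.1, 1, 10 and 100 μM. Cells in RPMI 1640 with 5% FBS and 2 mM L-glutamine, preincubated 24 h, with time-zero plates TCA-fixed. Drug exposure 48 h at 37 °C. Read by SRB staining at 515 nm. GI50 is the concentration where [(Ti−Tz)/(C−Tz)]×100 = 50, taken from log concentration versus % growth curves.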

[6] = test system: M14; assay: Anticancer activity against human M14 cells assessed as cell growth promotion at 10^-5 M after 48 hrs by SRB assay relative to control; format: functional
[7] = test system: SK-MEL-2; assay: Anticancer activity against human SK-MEL-2 cells assessed as cell growth promotion at 10^-5 M after 48 hrs by SRB assay relative to control; format: functional
[8] = test system: OVCAR-4; assay: Anticancer activity against human OVCAR4 cells assessed as cell growth promotion at 10^-5 M after 48 hrs by SRB assay relative to control; format: functional
[9] = test system: OVCAR-8; assay: Anticancer activity against human OVCAR8 cells assessed as cell growth promotion at 10^-5 M after 48 hrs by SRB assay relative to control; format: functional
[10] = test system: UO-31; assay: Anticancer activity against human UO31 cells assessed as cell growth promotion at 10^-5 M after 48 hrs by SRB assay relative to control; format: functional
[11] = test system: SK-MEL-28; assay: Growth inhibition of human SK-MEL-28 cells after 48 hrs by SRB assay; format: functional; conditions: SK-MEL-28, 48 h
Procedure, shortened: (§2)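 NCI-60 panel cells grown in RPMI 1640 with 5% FBS and 2 mM L-glutamine, then seeded at 5000–40,000 cells/well by doubling time and preincubated for 24 h. Compound in DMSO was tested either at 10^-5 M alone or at 0.01–100 μM in five doses, for 48 h at 37 °C. Cells were fixed with cold TCA (10% final), stained with SRB, and read at 515 nm. GI50 was taken from % growth relative to time-zero and control wells.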

[12] = test system: OVCAR-4; assay: Growth inhibition of human OVCAR4 cells after 48 hrs by SRB assay; format: functional; conditions: OVCAR-4, 48 h; procedure, shortened: as §1
[13] = test system: SK-OV-3; assay: Growth inhibition of human SKOV3 cells after 48 hrs by SRB assay; format: functional; conditions: SK-OV-3, 48 h; procedure, shortened: as §2
[14] = test system: K562; assay: Anticancer activity against human K562 cells assessed as cell growth promotion at 10^-5 M after 48 hrs by SRB assay relative to control; format: functional
[15] = test system: MDA-MB-231; assay: Anticancer activity against human MDA-MB-231 cells assessed as cell growth promotion at 10^-5 M after 48 hrs by SRB assay relative to control; format: functional
[16] = test system: BT-549; assay: Anticancer activity against human BT549 cells assessed as cell growth promotion at 10^-5 M after 48 hrs by SRB assay relative to control; format: functional
[17] = test system: MDA-MB-468; assay: Anticancer activity against human MDA-MB-468 cells assessed as cell growth promotion at 10^-5 M after 48 hrs by SRB assay relative to control; format: functional
[18] = test system: EKVX; assay: Cytotoxicity against human EKVX cells after 48 hrs by SRB assay; format: cell-based
Procedure, shortened: (§3)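 NCI-60 five-dose screen in RPMI 1640 with 5% FBS and 2 mM L-glutamine; 5000–40,000 cells/well, 24 h pre-incubation. DMSO stocks diluted to 0.01, 0.1, 1, 10 and 100 μM final; 48 h at 37 °C, 5% CO2. Fixed with TCA (10% final adherent, 16% suspension), stained with 0.4% SRB, A515. GI50, TGI and LC50 taken from time-zero, control and test absorbances.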

[19] = test system: SR; assay: Cytotoxicity against human SR cells after 48 hrs by SRB assay; format: cell-based
Procedure, shortened: (§4)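 NCI-60 five-dose screen. Cells grown in RPMI 1640 with 5% FBS and 2 mM L-glutamine and pre-incubated 24 h; a time-zero plate is TCA-fixed. Drug added at 0.01, 0.1, 1, 10 and 100 µM (DMSO stock) for 48 h at 37 °C, 5% CO2. Fixed with cold TCA (10% final for adherent, 16% for suspension cells), stained with 0.4% SRB, A515. GI50, TGI and LC50 taken from dose-response curves.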

[20] = test system: MOLT-4; assay: Cytotoxicity against human MOLT4 cells after 48 hrs by SRB assay; format: cell-based; conditions: molt-4, 48 h; procedure, shortened: as §3
[21] = test system: CCRF-CEM; assay: Cytotoxicity against human CCRF-CEM cells after 48 hrs by SRB assay; format: cell-based; procedure, shortened: as §3
[22] = test system: HT-29; assay: Cytotoxicity against human HT-29 cells after 48 hrs by SRB assay; format: cell-based; conditions: ht-29, 48 h; procedure, shortened: as §3
[23] = test system: A549; assay: Anticancer activity against human A549 cells assessed as cell growth promotion at 10^-5 M after 48 hrs by SRB assay relative to control; format: functional
[24] = test system: HOP-62; assay: Anticancer activity against human HOP62 cells assessed as cell growth promotion at 10^-5 M after 48 hrs by SRB assay relative to control; format: functional
[25] = test system: NCI-H226; assay: Anticancer activity against human NCI-H226 cells assessed as cell growth promotion at 10^-5 M after 48 hrs by SRB assay relative to control; format: functional
[26] = test system: NCI-H322M; assay: Anticancer activity against human NCI-H322M cells assessed as cell growth promotion at 10^-5 M after 48 hrs by SRB assay relative to control; format: functional
[27] = test system: NCI-H460; assay: Anticancer activity against human NCI-H460 cells assessed as cell growth promotion at 10^-5 M after 48 hrs by SRB assay relative to control; format: functional
[28] = test system: NCI-H522; assay: Anticancer activity against human NCI-H522 cells assessed as cell growth promotion at 10^-5 M after 48 hrs by SRB assay relative to control; format: functional
[29] = test system: HCT-116; assay: Anticancer activity against human HCT116 cells assessed as cell growth promotion at 10^-5 M after 48 hrs by SRB assay relative to control; format: functional
[30] = test system: MDA-MB-435; assay: Cytotoxicity against human MDA-MB-435 cells after 48 hrs by SRB assay; format: cell-based; conditions: mda-mb-435, 48 h; procedure, shortened: as §3
[31] = test system: OVCAR-8; assay: Cytotoxicity against human OVCAR8 cells after 48 hrs by SRB assay; format: cell-based; conditions: ovcar-8, 48 h; procedure, shortened: as §3
[32] = test system: ACHN; assay: Cytotoxicity against human ACHN cells after 48 hrs by SRB assay; format: cell-based; procedure, shortened: as §3
[33] = test system: TK-10; assay: Cytotoxicity against human TK10 cells after 48 hrs by SRB assay; format: cell-based; conditions: tk-10, 48 h; procedure, shortened: as §4

## O=c1c2ccccc2nc(-c2ccco2)n1/N=C/c1ccccc1Cl
[1]
  Activity: 62.14%
[2]
  Activity: 32.38%
[3]
  Activity: 78.64%
[4]
  Activity: 83.12%
[5]
  GI50: 3.56 µM
  TGI: 13.7 µM
[6]
  Activity: 87.98%
[7]
  Activity: 67.89%
[8]
  Activity: 4.38%
[9]
  Activity: 26.87%
[10]
  Activity: 62.12%
[11]
  GI50: 4.45 µM
  TGI: 18.6 µM
[12]
  GI50: 1.82 µM
  TGI: 6.48 µM
[13]
  GI50: 3.68 µM
  TGI: 14.8 µM
[14]
  Activity: 101.3%
[15]
  Activity: 52.12%
[16]
  Activity: 13.63%
[17]
  Activity: 78.92%
[18]
  LC50: > 100 µM
[19]
  LC50: > 100 µM
[20]
  LC50: > 100 µM
[21]
  LC50: > 100 µM
[22]
  LC50: > 100 µM
[23]
  Activity: 38.12%
[24]
  Activity: -34.84%
[25]
  Activity: 53.52%
[26]
  Activity: 36.23%
[27]
  Activity: 28.38%
[28]
  Activity: 10.38%
[29]
  Activity: 24.88%
[30]
  LC50: > 100 µM
[31]
  LC50: > 100 µM
[32]
  LC50: > 100 µM
[33]
  LC50: > 100 µM

Source: ChEMBL document CHEMBL1781959, “Synthesis and in vitro antitumor activity of substituted quinazoline and quinoxaline derivatives: search for anticancer agent” (Eur J Med Chem, 2011)
